aSyn 5UTR inh – 5' untranslated region of α-synuclein, MLPCN primary screen; alpha-synuclein 5'UTR reporter, inhibitor activity; inhibition, % (tested at 7.5 µM); 0.82% of 300,000 active; AID 1813; in the data active = inhibition above about 60%;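 also: H4 neuroglioblastoma cells stably carrying SNCA 5'UTR luciferase fusion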
SKKanGAS inh – SKKanGAS growth inhibition. inhibition, % at 7.5 µM. S. pyogenes SKKanGAS, kanamycin growth, BacTiter-Glo, 6 h. 1.3% of 300,000 active;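 active = mean replicate score, as percent of positive control median, at least 50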;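 also: strain carries kanamycin resistance gene driven by streptokinase promoter and grows in 40 µg/ml kanamycin; loss of luminescence reflects streptokinase promoter inhibition or plain growth inhibition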
Mdm2 MdmX PPI – human Mdm2/MdmX binding inhibition; inhibition, % at 8 µM; 3% of 330,000 active; SaOS-2 split-luciferase Mdm2/MdmX complementation, luminescence; O15151+Q00987;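 active = inhibition of at least 50% at 8 µM in the primary screen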
Target sequence (O15151 whole entry, looked up): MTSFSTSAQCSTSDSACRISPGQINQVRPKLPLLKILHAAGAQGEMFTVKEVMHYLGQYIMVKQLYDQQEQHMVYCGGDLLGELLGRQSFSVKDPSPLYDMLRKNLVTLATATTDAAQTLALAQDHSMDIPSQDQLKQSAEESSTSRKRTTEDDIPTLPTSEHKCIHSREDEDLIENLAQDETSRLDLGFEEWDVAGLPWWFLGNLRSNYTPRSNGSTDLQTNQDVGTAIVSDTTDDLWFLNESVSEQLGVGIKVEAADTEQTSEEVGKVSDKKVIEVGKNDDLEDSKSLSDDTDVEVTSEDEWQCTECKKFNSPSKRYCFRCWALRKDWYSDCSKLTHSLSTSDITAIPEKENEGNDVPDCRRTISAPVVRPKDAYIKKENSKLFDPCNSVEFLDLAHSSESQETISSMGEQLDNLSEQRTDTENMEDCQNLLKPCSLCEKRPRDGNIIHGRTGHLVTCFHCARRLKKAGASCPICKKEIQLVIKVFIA
Target sequence (Q00987 whole entry, looked up): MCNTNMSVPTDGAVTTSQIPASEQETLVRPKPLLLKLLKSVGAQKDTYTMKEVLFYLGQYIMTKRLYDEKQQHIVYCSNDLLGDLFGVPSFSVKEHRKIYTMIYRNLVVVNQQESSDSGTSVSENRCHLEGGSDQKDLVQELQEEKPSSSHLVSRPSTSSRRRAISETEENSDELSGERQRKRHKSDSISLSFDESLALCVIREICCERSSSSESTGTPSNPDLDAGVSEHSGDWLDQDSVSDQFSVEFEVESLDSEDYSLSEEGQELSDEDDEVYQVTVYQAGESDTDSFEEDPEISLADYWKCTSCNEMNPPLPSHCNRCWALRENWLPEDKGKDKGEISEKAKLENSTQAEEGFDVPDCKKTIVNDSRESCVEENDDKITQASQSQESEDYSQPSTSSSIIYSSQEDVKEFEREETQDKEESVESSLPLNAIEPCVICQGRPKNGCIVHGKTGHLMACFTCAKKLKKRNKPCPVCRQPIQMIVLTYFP
T cruzi inh – T. cruzi replication inhibition; inhibition, % (concentration not given with the values); T. cruzi beta-gal in NIH3T3, luminescence, 90 h; 1.4% of 300,000 active; AID 1885;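 active = mean inhibition across valid replicates above about 55%, limit read from the data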;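 also: signal also drops with host cell toxicity which is not excluded here; higher percent means less beta-gal luminescence so fewer parasites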
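System: Mouse NIH/3T3 fibroblasts infected with β-gal-expressing T. cruzi Tulahuen C4 | Quantity: NIH/3T3 cells, 5,000 per well | Reagent: 5000 reporter trypomastigotes per well | Dosing: Compound pinned at 50 nL/well, DMSO | Schedule: 3 h host attachment, then at least 90 h co-culture | Detection: GalScreen luminescence, 60 min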
CSC inhib – blocks cancer stem cells; cancer stem cell-like cells viability, luminescence; 1.1% of 300,000 active; AID 2717; inhibition, % at 7.5 µM; in the data active = inhibition above about 75%; tested in HMLE shEcad cells
Numbers stand for hits; i = inactive; ? = inconclusive; nt = not tested or not shown. An excerpt weighted towards active compounds, which were near 5.4% of everything screened.

SMILES | aSyn 5UTR inh | SKKanGAS inh | Mdm2 MdmX PPI | T cruzi inh | CSC inhib
Cc1cc(Cl)ccc1NC(=S)NCCC(c1ccccc1)c1ccccc1 | i | 66 | i | i | i
Cc1cccc(OS(=O)(=O)NC(=O)OCC2CCCN3CCCCC23)c1 (centres undefined) | i | i | i | i | i
CCCCCCCC(=O)Nc1cc(C(=O)NCCC)ccc1N1CCC2(CC1)CC(c1ccccc1)=NO2 | i | i | i | 57 | i
O=[N+]([O-])c1ccc(-c2cnc(SC(c3ccccc3)c3ccccc3)[nH]2)cc1 | i | 62 | i | i | i
Oc1nc(Nc2ccccc2)sc1/C=C1\C=Nc2ccccc21 | i | 54 | i | i | ?
CCOc1cc(-c2c(C#N)c(N)nc3c2CCCC3)ccc1O | i | i | i | i | nt
N=C1/C(=C/c2ccc(-c3cccc(C(=O)O)c3)o2)C(=O)N=C2SC(CC(=O)N3CCOCC3)=NN12 | i | i | i | i | i
COc1ccc(C(=O)Nc2nc(-c3ccccn3)cs2)cc1S(=O)(=O)N1CCOCC1 | nt | nt | i | nt | i
COc1ccc2c(O)c(-c3c(C)cc(C)cc3C)c(=O)[nH]c2c1 | i | i | i | i | i
N#C/C(=N\Nc1ccccc1Cl)C(=O)c1ccccc1 | i | i | i | i | i
Cc1ccccc1-c1ccc(CN2CCN(C)C(CCO)C2)cc1 (centres undefined) | i | i | i | 58 | ?
CCN(c1ccccc1)S(=O)(=O)c1nnc(NC(=O)c2ccccc2OC)s1 | i | i | i | i | i
N=c1n(CCO)c2ccccc2n1Cc1ccc(Cl)cc1 | i | i | i | i | i
CC1CCN(c2cc(N3CCN(C(=O)c4ccc(F)c(F)c4)CC3)c([N+](=O)[O-])cc2F)CC1 | i | i | i | i | i
COC(=O)CNC(=O)/C=C/c1ccc(OC)cc1 | i | i | i | i | i
Cc1ccc(S(=O)(=O)N(CC(=O)Nc2cccc(N(C)S(C)(=O)=O)c2)c2ccc(Cl)c(Cl)c2)cc1 | i | i | i | 70 | nt
CN1CCC(OC(=O)c2ccccc2Cl)CC1 | i | i | i | 58 | i
CCCOc1ccc(C(=O)NC(=S)N2CCN(c3cc4c(cc3F)c(=O)c(C(=O)O)cn4CC)CC2)cc1 | i | 91 | i | i | nt
CC(=O)NC(CC(=O)N(C)Cc1cccc(Cl)c1Cl)c1ccccc1 (centres undefined) | nt | nt | i | nt | i
COc1ccc(S(=O)(=O)Nc2ccc(S(=O)(=O)Nc3cc(C)nc(C)n3)cc2)cc1OC | i | i | i | i | i
CS(=O)(=O)Nc1ccccc1C(=O)Nc1cccc(Cl)c1 | i | i | i | i | 75.6
O=c1[nH]c(N2CCCCC2)nc2ncn(Cc3ccccc3)c12 | i | nt | i | i | i
CCOc1cc(N2CCOCC2)c(OCC)cc1NC(=O)c1ccc2ccccc2n1 | i | i | i | 58 | i
COc1ccc(Oc2nc(-c3ccccn3)nc3ccccc23)cc1 | i | 80 | i | i | nt
O=C(CNC(=S)N(Cc1ccccc1)Cc1cccs1)NCc1ccc(F)cc1 | i | i | nt | i | nt
SMILES | aSyn 5UTR inh | SKKanGAS inh | Mdm2 MdmX PPI | T cruzi inh | CSC inhib
COc1cc(C(=O)N2CCN(c3cccc(C)c3C)CC2)cc(OC)c1OC | ? | i | i | i | i
Clc1cccc(N/N=C/c2ccc(N3CCOCC3)cc2)c1 | i | i | i | 60 | i
C=CCOc1cccc(C2C(C(=O)c3ccc(C)o3)=C(O)C(=O)N2c2nccs2)c1 (centres undefined) | i | i | i | i | i
O=C(Nc1ccc([N+](=O)[O-])cc1)Nc1nc(-c2ccc(Cl)s2)cs1 | 91.5 | 79.3 | nt | i | 97.1
CN(C)c1nc(NC(C)(C)C)nc(NC(C)(C)C)n1 | i | i | i | 59 | i
CC(C)(C)c1ccc(C(=O)NCc2ccccc2)cc1 | i | i | i | i | i
Cc1ccccc1C(=O)Nc1nnc(-c2ccco2)s1 | 65 | i | i | i | i
Cc1c(C(=O)Nc2ccc(OC(F)(F)F)cc2)sc2nc3n(c(=O)c12)CCC3 | i | i | i | i | i
COCCCNC(=O)c1c(N)n(/N=C/c2cccnc2)c2nc3ccccc3nc12 | i | i | i | i | i
Cn1c(SCC(=O)N/N=C/c2cc([N+](=O)[O-])ccc2O)nnc1-c1ccccc1 | i | 93 | i | i | i
CC(=O)Nc1c2c3c(cccc3n(C)c1=O)C(=O)c1ccccc1-2 | i | i | i | i | nt
COC(=O)C1=NN(C(=O)c2cccc(Br)c2)C(O)(c2ccc(Cl)cc2)C1 (centres undefined) | i | 86 | i | i | i
C/C(=N/NC(=O)c1cc(-c2cccc([N+](=O)[O-])c2)n[nH]1)c1cccc(O)c1 | i | i | i | i | i
O=C(Nc1ccc(OC(F)F)c(Cl)c1)C(c1ccccc1)c1ccccc1 | i | i | i | 60 | i
CCC(C)NC(=O)c1c(N)n(/N=C/c2ccccn2)c2nc3ccccc3nc12 (centres undefined) | i | 87 | i | 62 | nt
CN1CCN(NC(=O)Nc2cccc(Cl)c2Cl)CC1 | i | i | i | 57 | i
N#Cc1c(NC(=S)NC(=O)c2ccccc2)sc2c1CCN(CCc1ccccc1)C2 | i | i | i | 71 | i
CCOC(=O)c1c(C)[nH]c(C2=NNC(=NC3CC3)SC2)c1C | i | i | i | i | i
CC(Oc1ccc(Cl)cc1Cl)C(=O)NC1=NN(c2ccccc2)C(=O)C1 (centres undefined) | i | 94 | i | i | i
CCOC(=O)Cc1csc(NC(=O)c2cnc3scc(C)n3c2=O)n1 | i | i | i | i | i
CCOC(=O)/C(=N\Nc1ccc(Cl)cc1)c1csc(Nc2ccccc2)n1 | i | 72.6 | i | 64.6 | i
CC(=O)c1sc(NS(=O)(=O)c2ccc(C)cc2)nc1-c1ccccc1 | i | i | i | i | nt
COc1cccc(COC(=O)c2sc3nc4n(c(=O)c3c2C)CCC4)c1OC | i | 93 | i | i | i
CC1CCN(c2ccccc2NC(=O)c2ccc(Br)o2)CC1 | i | 88 | i | i | i
O=C(N/N=C/c1ccc(-c2cccc(C(F)(F)F)c2)o1)c1cccc(F)c1 | i | i | i | 69 | i
COc1ccccc1C1=NNC(=Nc2cccc(S(=O)(=O)N(C)C)c2)SC1 | i | i | i | i | i
COc1ccc2cc(C(=O)C3CCCN(Cc4cccc(C)n4)C3)ccc2c1 (centres undefined) | i | 79.1 | i | i | i
COc1cccc(C(=O)N[C@@H](C)C(=O)N2CCC3(CC2)NCCc2[nH]cnc23)c1 | i | i | i | i | i
COc1ccc(-c2coc3cc(OC(C)=O)c(OC)cc3c2=O)cc1 | nt | nt | i | nt | nt
CCC(C)OC(=O)C[N+](C)(C)CCOC1CC2CCC1(C)C2(C)C (centres undefined) | i | i | i | 64 | i
